B1: Osa-1-4 twister ribozyme (parent)
chain: CCGCCUAACACUGCCAAUGCCGGUCCCAAGCCCGGAUAAAAGUGGAGGGGGCGG

Variants of: B1
Assay: self-cleavage, relative activity (ratio to wild type); higher = more cleavage; co-transcriptional
Procedure, shortened: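 For each read, cleavage status was taken from whether upstream sequence was present. The reads came from an Oryza sativa twister ribozyme of 54 nucleotides, whose DNA template was synthesised with 97 % wild-type base and 1 % of each other base at the 48 positions downstream of the cleavage site. The template was transcribed in vitro at 37 °C for 2 h with co-transcriptional self-cleavage, and the RNA was reverse-transcribed using a template-switching oligonucleotide, PCR-amplified and deep-sequenced. Relative activity is the fraction cleaved normalised to wild type.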

Row | Variant | self-cleavage
1 | A46G A8U | 0.03
2 | A46G A8G | 0.04
3 | A46G A8C | 0.03
4 | A46G C14G | 0.04
5 | A46G C14A | 0.03
6 | A46G C14U | 0.03
7 | A46G G23U | 0.03
8 | A46G G23A | 0.05
9 | A46G G23C | 0.02
10 | A46G G50U | 0.06
11 | A46G G50C | 0.06
12 | A46G G50A | 0.08
13 | A46U G44A | 0.07
14 | A46U G44U | 0.07
15 | A46U G44C | 0.06
16 | A46U U43G | 0.07
17 | A46U U43C | 0.06
18 | A46U U43A | 0.08
19 | A46U G47U | 0.05
20 | A46U G47C | 0.04
21 | A46U G47A | 0.06
22 | A46U C14A | 0.03
23 | A46U C14U | 0.06
24 | A46U C14G | 0.03

Row | Variant | self-cleavage
25 | G47C U12C | 0.05
26 | G47C U12A | 0.06
27 | G47C U12G | 0.06
28 | G47C G49A | 0.05
29 | G47C G49U | 0.03
30 | G47C G49C | 0.06
31 | A46G U18A | 0.06
32 | A46G U18G | 0.13
33 | A46G U18C | 0.07
34 | A46U G34U | 0.06
35 | A46U G34C | 0.07
36 | A46U G34A | 0.06
37 | G47U G49C | 0.04
38 | G47U G49A | 0.05
39 | G47U G49U | 0.05
40 | G47U U18A | 0.28
41 | G47U U18C | 0.24
42 | G47U U18G | 0.57
43 | G47A U37G | 0.62
44 | G47A U37C | 0.44
45 | G47A U37A | 0.28
46 | G47A U24G | 0.02
47 | G47A U24C | 0.04
48 | G47A U24A | 0.04

Row | Variant | self-cleavage
49 | G47C U43G | 0.07
50 | G47C U43A | 0.1
51 | G47C U43C | 0.08
52 | A46G G44A | 0.05
53 | A46G G44U | 0.07
54 | A46G G44C | 0.05
55 | A46G G19U | 0.04
56 | A46G G19C | 0.02
57 | A46G G19A | 0.05
58 | A46U C11U | 0.08
59 | A46U C11A | 0.06
60 | A46U C11G | 0.05
61 | A46U C9A | 0.02
62 | A46U C9U | 0.04
63 | A46U C9G | 0.06
64 | A46U | 0.08
65 | G47U G53U | 0.1
66 | G47U G53A | 0.18
67 | G47U G53C | 0.06
68 | A46U C33G | 0.03
69 | A46U C33U | 0.06
70 | A46U C33A | 0.05
71 | A46G C33G | 0.03
72 | A46G C33A | 0.04

Row | Variant | self-cleavage
73 | A46G C33U | 0.06
74 | A46G G34A | 0.06
75 | A46G G34U | 0.05
76 | A46G G34C | 0.05
77 | G47C G54U | 0.24
78 | G47C G54A | 0.14
79 | G47C G54C | 0.13
80 | G47U G51C | 0.05
81 | G47U G51U | 0.08
82 | G47U G51A | 0.09
83 | A46G U37A | 0.05
84 | A46G U37G | 0.09
85 | A46G U37C | 0.08
86 | G47A G53C | 0.06
87 | G47A G53U | 0.08
88 | G47A G53A | 0.13
89 | G47C U24A | 0.03
90 | G47C U24C | 0.04
91 | G47C U24G | 0.01
92 | G47A U43C | 0.09
93 | G47A U43A | 0.11
94 | G47A U43G | 0.1
95 | A46U A8C | 0.03
96 | A46U A8G | 0.08

Row | Variant | self-cleavage
97 | A46U A8U | 0.07
98 | A46G G35C | 0.05
99 | A46G G35U | 0.08
100 | A46G G35A | 0.07
101 | A46G U43A | 0.06
102 | A46G U43C | 0.04
103 | A46G U43G | 0.12
104 | A46G C21A | 0.07
105 | A46G C21U | 0.09
106 | A46G C21G | 0.02
107 | A46U C52U | 0.09
108 | A46U C52G | 0.12
109 | A46U C52A | 0.1
110 | G47C G48A | 0.04
111 | G47C G48C | 0.05
112 | G47C G48U | 0.03
113 | A46G C32G | 0.07
114 | A46G C32U | 0.04
115 | A46G C32A | 0.03
116 | G47A G48U | 0.04
117 | G47A G48A | 0.08
118 | G47A G48C | 0.04
119 | A46G U24A | 0.04
120 | A46G U24G | 0.02

Row | Variant | self-cleavage
121 | A46G U24C | 0.04
122 | G47U U12G | 0.05
123 | G47U U12C | 0.07
124 | G47U U12A | 0.07
125 | G48A G50U | 0.09
126 | G48A G50A | 0.16
127 | G48A G50C | 0.09
128 | G47U G50A | 0.19
129 | G47U G50C | 0.07
130 | G47U G50U | 0.1
131 | A46U G22C | 0.03
132 | A46U G22U | 0.06
133 | A46U G22A | 0.09
134 | A46U G30U | 0.02
135 | A46U G30C | 0.01
136 | A46U G30A | 0.02
137 | A46U G54C | 0.08
138 | A46U G54U | 0.17
139 | A46U G54A | 0.08
140 | A46U G42C | 0.06
141 | A46U G42U | 0.03
142 | A46U G42A | 0.08
143 | A46G G51A | 0.05
144 | A46G G51C | 0.04

Row | Variant | self-cleavage
145 | A46G G51U | 0.05
146 | A46U G19C | 0.03
147 | A46U G19U | 0.04
148 | A46U G19A | 0.06
149 | A46G G42C | 0.04
150 | A46G G42A | 0.05
151 | A46G G42U | 0.04
152 | G48A G51A | 0.1
153 | G48A G51C | 0.04
154 | A46G C26U | 0.04
155 | A46G C26G | 0.02
156 | A46G C26A | 0.03
157 | A46G C15A | 0.06
158 | A46G C15U | 0.04
159 | A46G C15G | 0.04
160 | A46U G35C | 0.05
161 | A46U G35U | 0.09
162 | A46U G35A | 0.07
163 | A46G G48U | 0.02
164 | A46G G48A | 0.02
165 | A46G G48C | 0.03
166 | G48A | 0.14
167 | G47A U12G | 0.06

From the RNAGym collection of RNA variant scans (doi:10.1002/anie.201605470)
